A short description of data set [1]: melting temperature; fluorescence melt of hairpins on a sequencing array, two-state fit, raised by 9.35 °C to match UV melts. The settings on record: sodium 0.088 M. An outline of the steps: (§1)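 Cy3 fluorescence of library hairpins on a sequenced MiSeq flow cell, with annealed Cy3 and quencher oligos, was imaged in 50 mM Na-HEPES pH 8.0, 25 mM NaCl in 2.5 °C steps up to 60 °C. Signals were normalised to pre-quench Cy3 and to control variants. Melting temperature and folding enthalpy came from bootstrapped two-state fits, inverse-variance combined over four replicates. Fitted temperatures were raised by 9.35 °C to match UV melts.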

Data set [2] in a line: folding enthalpy; higher = less favourable; fluorescence melt of hairpins on a sequencing array, two-state fit. The note with it: sodium 0.088 M. An outline of the steps:
as §1

With GTACTTGGAAACAAGTGC (.(((((....))))).), in data set [1], the Tm came to 47.4 °C. In data set [2], the folding enthalpy was -21.1 kcal/mol.

On to GACCGTGGAAACACGATC ((.((((....)))).)), for which, in data set [1], the Tm turned out to be 43.1 °C. The folding enthalpy in data set [2] is -19.1 kcal/mol.

Turning to GTGAGCGGAAACGCTCGC (.(((((....))))).), the Tm in data set [1] was 62.7 °C. The folding enthalpy in data set [2] was -18.4 kcal/mol.

As to GATCGACAATTCGATC ((((((....)))))), in data set [1], the Tm was determined as 49.2 °C. In addition, in data set [2], the folding enthalpy was -42.5 kcal/mol.

For the sequence GCCCTGCGAAAGCCGCGC ((.(.((....)).).)), the Tm in data set [1] turned out to be 34.9 °C. For the same sequence, the folding enthalpy in data set [2] was -10.3 kcal/mol.

For GTACCCGGAAACGAGTAC ((((.((....)).)))), the Tm in data set [1] amounted to 41.1 °C. In addition, the folding enthalpy in data set [2] is -25.8 kcal/mol.

On to GCAGGTCGAAAGACGTGC (((.(((....))).))), for which the Tm in data set [1] is 62.8 °C. In data set [2], the folding enthalpy was -42.9 kcal/mol.

Regarding GCATTCGAAAGAAGTGC ((((((....))).))), in data set [1], the Tm is 40.2 °C. The folding enthalpy in data set [2] is -23.2 kcal/mol.

Turning to GCCGGCGAAAGCCGCGGC ((((((....)))..))), the Tm in data set [1] turned out to be 65.3 °C. For the same sequence, in data set [2], the folding enthalpy is -11.9 kcal/mol.

For the sequence GGACACCGAAAGGTCTCC (((.(((....))).))), in data set [1], the Tm came to 40 °C. The folding enthalpy in data set [2] is -23.8 kcal/mol.

Regarding GCGTACGAAAGTACCGC ((((((....))).))), in data set [1], the Tm was determined as 56.8 °C. Besides, the folding enthalpy in data set [2] was -22.2 kcal/mol.

Take GGTAACGAAAGTTTTACC ((((((....)))..))): the Tm in data set [1] came to 29.7 °C. Further, the folding enthalpy in data set [2] is -9.8 kcal/mol.

GCAAAGCGAAAGCTCGGC ((..(((....)))..)): the Tm in data set [1] is 36.5 °C. For the same sequence, the folding enthalpy in data set [2] is -16.6 kcal/mol.

With GTTGACCGAAAGGTAAAC (((.(((....))).))), the Tm in data set [1] amounted to 48.7 °C. The folding enthalpy in data set [2] is -30.7 kcal/mol.

Consider GTTTTTGGAAACAGAAAC ((((.((....)).)))), for which, in data set [1], the Tm came out at 32.7 °C. Moreover, the folding enthalpy in data set [2] is -28.1 kcal/mol.

Regarding GATCCTTTCGAGGATC ((((((....)))))), the Tm in data set [1] was 53.8 °C. For the same sequence, the folding enthalpy in data set [2] is -38.7 kcal/mol.

GGCAGCGGAAACGCCACC ((..(((....)))..)): the Tm in data set [1] was found to be 36.6 °C. The folding enthalpy in data set [2] is -13.9 kcal/mol.

As to GCTTACGAAAGTAAGAGC ((((((....)))..))), the Tm in data set [1] is 45.4 °C. Further, the folding enthalpy in data set [2] is -18.5 kcal/mol.

Consider GACGACGGAAACGTTGTC (((.(((....))).))), for which the Tm in data set [1] is 55 °C. Further, in data set [2], the folding enthalpy was -43.1 kcal/mol.

GTGGCAACGAAAGTTCAC (((..(((....)))))): the Tm in data set [1] came to 27.8 °C. For the same sequence, the folding enthalpy in data set [2] was -7.15 kcal/mol.

With GGCCACGAAAGTGAAGCC ((((((....)))..))), the Tm in data set [1] turned out to be 53.5 °C. In addition, the folding enthalpy in data set [2] is -31.9 kcal/mol.

Regarding GCTTTGCGAAAGCAAGGC ((.((((....)))).)), the Tm in data set [1] is 62.1 °C. The folding enthalpy in data set [2] was -21.3 kcal/mol.

For GCCGCGCGAAAGCACCGC ((.(.((....)).).)), the Tm in data set [1] was 46.5 °C. In data set [2], the folding enthalpy was -13.8 kcal/mol.

Consider GACTATGGAAACGTAGTC (((((.(....).))))), for which the Tm in data set [1] was determined as 42 °C. Moreover, in data set [2], the folding enthalpy was -32.4 kcal/mol.

For the sequence GCTTCGACGAAAGTCAGC (((..(((....)))))), in data set [1], the Tm was 33.5 °C. In data set [2], the folding enthalpy was -13.1 kcal/mol.

Turning to GATCTTACAAAAGATC ((((((....)))))), the Tm in data set [1] turned out to be 39.6 °C. For the same sequence, in data set [2], the folding enthalpy was -26.4 kcal/mol.

On to GATCGTTAAAACGATC ((((((....)))))), for which, in data set [1], the Tm came to 54.5 °C. For the same sequence, the folding enthalpy in data set [2] was -35.6 kcal/mol.

On to GGTTACGGAAACGTAATC (.(((((....))))).), for which the Tm in data set [1] is 45.5 °C. Further, the folding enthalpy in data set [2] is -30.5 kcal/mol.

On to GTGGCTGGAAACAGCTAC ((.((((....)))).)), for which the Tm in data set [1] stood at 53.9 °C. Also, in data set [2], the folding enthalpy was -29.3 kcal/mol.

With GATCGAGTTCTCGATC ((((((....)))))), the Tm in data set [1] was 55.9 °C. Besides, the folding enthalpy in data set [2] was -39.6 kcal/mol.

Take GTCCGCGAAAGCGCCGAC ((((((....)))..))): in data set [1], the Tm was found to be 36.9 °C. The folding enthalpy in data set [2] was -11.1 kcal/mol.

As to GTGTTCGCGAAAGCGCAC (((..(((....)))))), the Tm in data set [1] was determined as 45.2 °C. The folding enthalpy in data set [2] was -18.1 kcal/mol.

Regarding GCATATCGAAAGATTGC (((.(((....)))))), the Tm in data set [1] stood at 46.6 °C. Further, in data set [2], the folding enthalpy is -25.9 kcal/mol.

As to GATCAAAGATTGATC ((((((...)))))), in data set [1], the Tm was 36.1 °C. The folding enthalpy in data set [2] is -27.5 kcal/mol.

On to GGGACCGGAAACGACCCC (((..((....))..))), for which the Tm in data set [1] came to 35.5 °C. The folding enthalpy in data set [2] was -25.2 kcal/mol.

In the case of GCTGCGGGAAACCGTGGC ((..(((....)))..)), in data set [1], the Tm is 52.6 °C. Besides, the folding enthalpy in data set [2] was -35.3 kcal/mol.

In the case of GATCCTAACAGGATC ((((((...)))))), the Tm in data set [1] amounted to 55.3 °C. Moreover, the folding enthalpy in data set [2] is -40.5 kcal/mol.

With GCGACGCGAAAGCAACGC (((..((....))..))), the Tm in data set [1] turned out to be 54.2 °C. In addition, the folding enthalpy in data set [2] is -16.8 kcal/mol.

For GATCATTAGATGATC ((((((...)))))), the Tm in data set [1] is 44.4 °C. Further, the folding enthalpy in data set [2] is -29.2 kcal/mol.

As to GCAGACGAAAGTCATGC ((((((....))).))), in data set [1], the Tm is 51 °C. Further, the folding enthalpy in data set [2] was -24.1 kcal/mol.

With GTAAACGGAAACGTCTAC (((.(((....))).))), the Tm in data set [1] amounted to 29 °C. For the same sequence, the folding enthalpy in data set [2] was -21.2 kcal/mol.

Consider GTAGCTGGAAACGGCTAC (((((.(....).))))), for which the Tm in data set [1] was 52.5 °C. In addition, the folding enthalpy in data set [2] was -40.8 kcal/mol.

Regarding GCGAGCGCGAAAGCGCGC (((..(((....)))))), the Tm in data set [1] was 59.9 °C. Further, the folding enthalpy in data set [2] was -7.4 kcal/mol.

Turning to GCGACAGGAAACTGTTGC ((.((((....)))).)), the Tm in data set [1] is 54.9 °C. Moreover, the folding enthalpy in data set [2] was -34.4 kcal/mol.

Turning to GCGCTGCGAAAGCACGGC ((..(((....)))..)), the Tm in data set [1] is 51.5 °C. In data set [2], the folding enthalpy is -15.1 kcal/mol.

In the case of GATCGTAACAACGATC ((((((....)))))), the Tm in data set [1] amounted to 55 °C. In addition, in data set [2], the folding enthalpy was -35.4 kcal/mol.

As to GCACGAGGAAACTCGCGC ((.((((....)))).)), the Tm in data set [1] was 54.5 °C. In addition, the folding enthalpy in data set [2] is -43.5 kcal/mol.

With GGGGGAGGAAACTCTCCC (((.(((....))).))), the Tm in data set [1] came out at 52.7 °C. In addition, the folding enthalpy in data set [2] is -38 kcal/mol.

Regarding GTGAAGCGAAAGCTACAC (((.(((....))).))), the Tm in data set [1] turned out to be 55.7 °C. The folding enthalpy in data set [2] is -30.1 kcal/mol.

Consider GACCGCGAAAGCGCAGTC ((((((....)))..))), for which, in data set [1], the Tm was 38 °C. In data set [2], the folding enthalpy is -16.3 kcal/mol.

For GTAACCGAAAGGTGTTAC ((((((....)))..))), in data set [1], the Tm stood at 35 °C. Moreover, the folding enthalpy in data set [2] is -12.6 kcal/mol.

Regarding GAAGCTGAAAAGCTTC ((((((....)))))), the Tm in data set [1] was found to be 58.3 °C. The folding enthalpy in data set [2] was -31.2 kcal/mol.

For the sequence GATCTCACCCGAGATC ((((((....)))))), the Tm in data set [1] was 53.1 °C. Besides, the folding enthalpy in data set [2] is -39.5 kcal/mol.

Take GATCGGGGTCCCGATC ((((((....)))))): the Tm in data set [1] amounted to 61 °C. Moreover, the folding enthalpy in data set [2] is -39.5 kcal/mol.

Regarding GGTCTCGGAAACGAGGTC (..((((....))))..), the Tm in data set [1] amounted to 38.2 °C. For the same sequence, in data set [2], the folding enthalpy was -15.9 kcal/mol.

For GATCCCCGTTGGGATC ((((((....)))))), in data set [1], the Tm came out at 62.2 °C. In addition, the folding enthalpy in data set [2] is -32.3 kcal/mol.

On to GACGCAGCGAAAGCTGTC (((..(((....)))))), for which the Tm in data set [1] is 33.5 °C. Further, in data set [2], the folding enthalpy was -7.32 kcal/mol.

Turning to GCATGCCCGAAAGGGTGC (((..(((....)))))), the Tm in data set [1] was 44.4 °C. In addition, the folding enthalpy in data set [2] was -14.3 kcal/mol.

For the sequence GCTTAGCGAAAGCTATGC ((.((((....)))).)), in data set [1], the Tm came out at 59.5 °C. Besides, in data set [2], the folding enthalpy was -26.6 kcal/mol.

On to GCTATGCGAAAGCCTAGC ((((.((....)).)))), for which the Tm in data set [1] amounted to 52.4 °C. In addition, in data set [2], the folding enthalpy was -28.8 kcal/mol.

(Values after the array DNA melting data of Ke et al. (doi:10.1101/2024.01.08.574731).)
